This is an account of results in PMC3119721 (Biochemistry, 2011).

Series [1] concerns the target PduO-type ATP-dependent cob(I)alamin adenosyltransferase (ATR) (Methylorubrum extorquens, UniProt C5AZG1, DEL180-190). Put plainly: isothermal titration calorimetry. The format is binding. The method in brief: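 Recombinant His-tagged M. extorquens ATR, D180X mutant, expressed in E. coli BL21(DE3) and Ni-NTA purified. 40–45 μM protein in 50 mM HEPES pH 8, 0.3 M KCl, 10 mM MgCl2, 5% glycerol at 4 °C, titrated with 45 aliquots of 1–2 mM ATP or AdoCbl. KA, ΔH° and ΔS° were obtained from two-site (ATP) or single-site (AdoCbl) fits, in triplicate.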
In general terms: In ITC the heat of successive injections is recorded.

Series [2] deals with Nc1ncnc2c1ncn2[C@@H]1O[C@H](COP(=O)(O)OP(=O)(O)OP(=O)(O)O)[C@@H](O)[C@H]1O. Put plainly: purified protein. The format is biochemical, Methylorubrum extorquens. The following applies: printed as D180X; 55 μM HOCbl (reduced to cob(I)alamin), ATP 0.5-300 μM.
Substrate in the series “purified protein”: Nc1ncnc2c1ncn2[C@@H]1O[C@H](COP(=O)(O)OP(=O)(O)OP(=O)(O)O)[C@@H](O)[C@H]1O
Put plainly: purified protein. Format: biochemical, Methylorubrum extorquens. Conditions: apparent; 55 μM HOCbl (reduced to cob(I)alamin), ATP 0.5-300 μM.

As a reminder, the Kd is a measure of binding affinity in units of concentration. A higher Kd goes with a looser complex. In series [1], `Nc1ncnc2c1ncn2[C@@H]1O[C@H](COP(=O)(O)OP(=O)(O)OP(=O)(O)O)[C@@H](O)[C@H]1O` [ATP] had a Kd of 480 ± 20 nM.
As usually defined, the Km is the concentration of substrate that gives half-maximal velocity. The term kcat/Km denotes the second-order rate constant that governs catalysis at low substrate concentration. In the case of “PduO-type ATP-dependent cob(I)alamin adenosyltransferase (ATR) (Methylorubrum extorquens AM1; DEL180-190)”, in series [2], the Michaelis constant (Km) worked out at 9.5 ± 1.2 µM, the kcat entry is “(2.5 ± 0.1) × 10^−1 s^−1” and the kcat/Km worked out at 27000 ± 1000 M⁻¹ s⁻¹.

B1: PduO-type ATP-dependent cob(I)alamin adenosyltransferase (ATR) (Methylorubrum extorquens AM1) (protein)
chain: MVKLNRIYTRTGDQGTTGLANGERRSKADLRVEAYGTVDETNACIGLARLTAEPALDAMLARIQNDLFDLGADLATPPSDKPLGYEPLRIVPAQVQRLETEIDALNANIPPLKSFVLPGGSAAAAALHLARTVCRRAERLVVALSGVESEAISGEALQYLNRLSDFLFVASRAANRDGADDVLWVPGQNR
With B1, the Km in the series “purified protein” came out at 8.4 ± 1.4 µM.
